Measurements gathered from unrelated publications.
Lines come from different studies, so protocols differ.
EIF2AK4: eIF-2-alpha kinase GCN2 (EIF2AK4, Homo sapiens, UniProt Q9P2K8)
EIF2AK4 S808G C-terminal kinase domain: eIF-2-alpha kinase GCN2, C-terminal kinase domain (EIF2AK4, Homo sapiens, UniProt Q9P2K8, S808G)
EIF2AK4 S808G: eIF-2-alpha kinase GCN2 (EIF2AK4, Homo sapiens, UniProt Q9P2K8, S808G)

| Compound | target | assay | test system | conditions | quantity | result |
| --- | --- | --- | --- | --- | --- | --- |
| CN1CC(Oc2cnc(C#N)cc2-c2ccn3nc(NC(=O)C4CC4)cc3c2)C1 | EIF2AK4 | enzyme activity, inhibitor | – | 1 µM | inhibition | 15% |
| Nc1ncnc2occ(-c3ccc(NC(=O)Nc4cc(C(F)(F)F)ccc4F)cc3)c12 | EIF2AK4 S808G C-terminal kinase domain | cell-free assay, inhibitor | – | 20 µM | remaining signal | 3.6% |
| COc1ccc2cc(OCC3(C(=O)O)CN(C(=O)c4ccc(F)cc4)C3)ccc2c1 | EIF2AK4 S808G C-terminal kinase domain | cell-free assay, competition with immobilised ligand | – | 1 µM | remaining binding | 100% |
| Cc1ccc(NC(=O)c2ccc(C)c(C(F)(F)F)c2)cc1C#Cc1nn(C2CCC(O)CC2)c2ncnc(N)c12 (stereo not shown) | EIF2AK4 | cell-free assay | – | 10 µM | remaining signal | 50% |
| Cc1ccc(C(=O)Nc2ccc(CN3CCN(C)CC3)c(C(F)(F)F)c2)cc1C#Cc1cnc2cccnn12 | EIF2AK4 S808G | enzyme activity, inhibitor | – | 23.5 nM | remaining activity | 85% |
| Cc1cnc(NC2CCOCC2)nc1-n1cnc(C(=O)NC(CN)c2cc(F)cc(Cl)c2)c1 (stereo not shown) | EIF2AK4 | enzyme activity, inhibitor, radiometric | – | 1 µM | remaining activity | 82% |
| Cc1cc(NC(=O)c2cccc3cc(-c4cccc5[nH]nc(N)c45)ccc23)ccc1F | EIF2AK4 | enzyme activity, inhibitor | – | 0.1 µM | activity vs control | 92% |
| CC(=O)Nc1c(C(C)=O)c(=O)n(C)c2nc(-c3ccc(Cl)cc3Cl)c(-c3ccc(Cl)cc3)cc12 | EIF2AK4 S808G | binding, competition with immobilised ligand | – | 1 µM | remaining binding | 48% |
| COc1cc(Cl)c(C(=O)N[C@@H](CN[C@H]2CC[C@@H](N)CC2)Cc2ccc(C#N)cc2)cc1-c1ccc(CN[C@H](C)c2ccc(C)cc2)o1 | EIF2AK4 | enzyme activity, inhibitor | – | 1 µM | remaining activity | 102% |
| CNc1cc(Oc2cc(C(=O)Nc3cc(N4CCN(C)CC4)cc(C(F)(F)F)c3)ccc2C)ncn1 | EIF2AK4 | target engagement in cells, inhibitor, chemoproteomics | Huh-7 | 1 µM | inhibition | 37% |
